# According to publication PMC4152746 (Cell Research, 2014):
# Where a SMILES comes first, the peptide text is derived from it. Where no end group is shown, it is not given here. [ ]: non-standard residue; d: D form. The star is where a group is joined. pY = N[C@@H](Cc1ccc(OP(=O)(O)O)cc1)C(=O)O; Cbz = O=C(OCc1ccccc1)*
# T1: PTPN18 (Homo sapiens, UniProt Q99952)
# T1 sequence (Q99952 6-300): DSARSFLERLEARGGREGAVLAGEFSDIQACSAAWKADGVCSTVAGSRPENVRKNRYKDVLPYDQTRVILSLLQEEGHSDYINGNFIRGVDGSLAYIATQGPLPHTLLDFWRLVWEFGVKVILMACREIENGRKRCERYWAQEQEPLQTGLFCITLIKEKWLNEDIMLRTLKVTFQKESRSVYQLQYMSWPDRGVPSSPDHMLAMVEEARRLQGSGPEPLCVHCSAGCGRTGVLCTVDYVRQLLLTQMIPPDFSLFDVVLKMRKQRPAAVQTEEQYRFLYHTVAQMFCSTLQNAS
# T2: PTPN18 P272M (UniProt Q99952 1-460, P272M)
# T2 sequence (looked up): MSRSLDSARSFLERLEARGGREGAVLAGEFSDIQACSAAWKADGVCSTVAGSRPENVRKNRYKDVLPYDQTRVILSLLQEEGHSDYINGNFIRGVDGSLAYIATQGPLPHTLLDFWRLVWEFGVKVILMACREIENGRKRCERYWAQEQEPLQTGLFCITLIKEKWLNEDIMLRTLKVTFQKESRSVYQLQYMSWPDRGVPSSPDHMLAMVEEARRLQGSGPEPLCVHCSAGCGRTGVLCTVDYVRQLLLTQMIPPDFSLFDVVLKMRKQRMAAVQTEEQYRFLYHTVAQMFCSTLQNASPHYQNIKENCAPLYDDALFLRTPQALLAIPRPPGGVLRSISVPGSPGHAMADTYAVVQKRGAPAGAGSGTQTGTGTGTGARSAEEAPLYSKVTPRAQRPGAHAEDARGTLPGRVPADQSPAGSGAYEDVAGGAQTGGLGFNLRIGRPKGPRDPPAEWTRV
# T3: PTPN18 V65A (UniProt Q99952 1-460, V65A)
# T3 sequence (looked up): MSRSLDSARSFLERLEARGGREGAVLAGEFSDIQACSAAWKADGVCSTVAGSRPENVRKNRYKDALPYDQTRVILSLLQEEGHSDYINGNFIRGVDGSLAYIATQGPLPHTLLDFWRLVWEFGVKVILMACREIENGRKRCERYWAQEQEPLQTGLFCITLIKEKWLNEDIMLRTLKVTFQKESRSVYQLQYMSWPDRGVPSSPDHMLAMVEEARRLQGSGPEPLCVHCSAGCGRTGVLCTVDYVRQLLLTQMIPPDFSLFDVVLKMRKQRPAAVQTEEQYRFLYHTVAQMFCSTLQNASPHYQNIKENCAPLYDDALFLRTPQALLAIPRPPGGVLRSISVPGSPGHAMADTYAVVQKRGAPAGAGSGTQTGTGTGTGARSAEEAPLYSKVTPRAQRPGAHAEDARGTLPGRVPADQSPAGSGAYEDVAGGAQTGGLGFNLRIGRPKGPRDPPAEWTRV
# T4: PTPN18 V65I (UniProt Q99952 1-460, V65I)
# T4 sequence (looked up): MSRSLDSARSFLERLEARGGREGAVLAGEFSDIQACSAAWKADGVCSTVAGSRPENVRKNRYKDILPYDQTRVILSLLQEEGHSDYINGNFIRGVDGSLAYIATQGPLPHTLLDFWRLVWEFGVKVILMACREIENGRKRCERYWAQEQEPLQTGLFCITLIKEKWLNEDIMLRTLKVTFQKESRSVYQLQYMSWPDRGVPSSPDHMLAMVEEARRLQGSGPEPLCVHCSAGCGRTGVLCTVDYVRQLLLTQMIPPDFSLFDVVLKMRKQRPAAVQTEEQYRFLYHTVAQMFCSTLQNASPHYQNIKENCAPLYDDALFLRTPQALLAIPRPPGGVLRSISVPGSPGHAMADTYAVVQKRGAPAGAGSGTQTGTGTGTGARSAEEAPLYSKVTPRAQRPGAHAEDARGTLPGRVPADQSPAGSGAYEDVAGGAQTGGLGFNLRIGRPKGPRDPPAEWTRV
# How the values were obtained:
# [1] = system: HER2 level in HepG2 cells; assay: EGF-induced HER2 degradation with proteasome inhibitor; format: cell-based; settings: 100 ng/ml EGF
# Method in brief: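 HepG2 cells are transfected with control vector or PTPN18, preincubated with MG-132, then exposed to EGF for a time course. HER2 is detected by western blot with a specific antibody and quantified.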
# PTPN18 [2] = target: T1, PTPN18; assay: pNPP phosphatase assay; format: biochemical; settings: PTPN18 versus PTP1B, DMG buffer, 37 °C
# PTPN18 [3] = target: T1, PTPN18; assay: PTPN18-catalyzed hydrolysis of pY-containing peptides; format: biochemical; settings: for Kcat/Km of PTPN18: calculated; for Kcat/Km of PTPN18 / Kcat for PTPN18 catalysis: range over the three peptides, pH 6.5, 37 °C, 10 nM PTPN18
# Method in brief: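 Peptide dephosphorylation by the phosphatase, read by two methods: tyrosine fluorescence gain (excitation 280 nm, emission 305 nm) and an end-point inorganic phosphate assay at 620 nm. Conditions were 37 °C in 50 mM 3,3-dimethylglutarate pH 6.5, 1 mM DTT, 1 mM EDTA, ionic strength 0.15 M. Reactions started with enzyme at 10 nM final. Kinetics came from nonlinear least-squares regression.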
# [4] = system: PTPN18 mutants V65A, V65I, P272M; assay: Catalytic activity of PTPN18 pY+1 pocket mutants towards HER2 phospho-peptides; format: biochemical, human; settings: mutations V65A, V65I and P272M versus wild type
# Method in brief: (§1)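 Recombinant PTPN18 (wild type or mutant) hydrolysing pY-containing peptides at 37 °C in 50 mM 3,3-dimethylglutarate, pH 6.5, 1 mM DTT, 1 mM EDTA, ionic strength 0.15 M. Reactions are started by adding enzyme to 10 nM final. Read-out is tyrosine fluorescence (ex 280/em 305 nm) or inorganic-phosphate end-point at 620 nm. Kinetics are fitted by nonlinear least-squares regression.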
# [5] = system: PTPN18 mutants R198A, R198E; assay: Catalytic activity of PTPN18 R198 mutants towards HER2 phospho-peptides; format: biochemical, human; settings: R198 changed to Ala or Glu versus wild type
# Method in brief: as §1
# PTPN18 P272M = target: T2, PTPN18 P272M; assay: cell-based or functional assay
# PTPN18 V65A = target: T3, PTPN18 V65A; assay: cell-based or functional assay
# PTPN18 V65I = target: T4, PTPN18 V65I; assay: cell-based or functional assay
molecule,measurement,setting,value
CC(C)C[C@@H](C=O)NC(=O)[C@H](CC(C)C)NC(=O)[C@H](CC(C)C)NC(=O)OCc1ccccc1 [MG132] (Cbz-Leu-Leu-Leu-aldehyde),Effect on PTPN18-overexpression-promoted HER2 degradation,"[1]; HepG2 cells transfected with PTPN18, 5 μM MG-132 for 16 h",almost abolished
same,Endogenous HER2 expression level,"[1]; HepG2 cells, 5 μM MG-132 preincubated for 16 h",significantly increased
"O=[N+]([O-])c1ccc(OP(=O)(O)O)cc1 [pNPP, para-nitrophenyl phosphate]",Kcat/Km of PTPN18 lower than that of PTP1B,PTPN18 [2],2000 fold
Ac-ENPE pY^1196 LTPQ-NH2 [HER2 pY^1196],Kcat/Km of PTPN18 relative to its Kcat/Km towards HER2 pY^1248,PTPN18 [3],approximately half
same,Kcat/Km of PTPN18,PTPN18 [3],400000 to 800000 M⁻¹ s⁻¹
same,Kcat for PTPN18 catalysis,PTPN18 [3],4 to 11.2 s⁻¹
same,Decrease of PTPN18 activity towards the peptide by mutation,[4],> 2 fold
Ac-ENPEpY^1248 LGLD-NH2 [HER2 pY^1248],Decrease of PTPN18 activity towards the peptide by mutation,[5],2-3 fold
same,Kcat/Km of PTPN18,PTPN18 [3],400000 to 800000 M⁻¹ s⁻¹
same,Kcat for PTPN18 catalysis,PTPN18 [3],4 to 11.2 s⁻¹
same,Decrease of PTPN18 activity towards the peptide by mutation,[4],> 2 fold
HER2 pY^1221pY^1222: HER2 doubly phosphorylated Y1221/Y1222 site phospho-peptide (FDNL[pY][pY]WDQD),PTPN18 activity towards the peptide (in words),PTPN18 [3],very weak activity
PLQRpY^1112 SEDP [HER2 pY^1112],Decrease of PTPN18 activity towards the peptide by mutation,[5],2-3 fold
same,Kcat/Km of PTPN18,PTPN18 [3],400000 to 800000 M⁻¹ s⁻¹
same,Kcat for PTPN18 catalysis,PTPN18 [3],4 to 11.2 s⁻¹
Ac-ENPE[pY]LTPQ-NH2 (SMILES CC(=O)N[C@@H](CCC(=O)O)C(=O)N[C@@H](CC(N)=O)C(=O)N1CCC[C@H]1C(=O)N[C@@H](CCC(=O)O)C(=O)N[C@@H](Cc1ccc(OP(=O)(O)O)cc1)C(=O)N[C@@H](CC(C)C)C(=O)N[C@H](C(=O)N1CCC[C@H]1C(=O)N[C@@H](CCC(N)=O)C(N)=O)[C@@H](C)O) [HER2 pY1196 phospho-peptide (Ac-ENPEpY1196LTPQ-NH2)],decrease of PTPN18 activity towards the peptide (Figure 6B),PTPN18 P272M,> 2 fold
same,decrease of PTPN18 activity towards the peptide (Figure 6B),PTPN18 V65A,> 2 fold
same,decrease of PTPN18 activity towards the peptide (Figure 6B),PTPN18 V65I,> 2 fold
Ac-ENPE[pY]LGLD-NH2 (SMILES CC(=O)N[C@@H](CCC(=O)O)C(=O)N[C@@H](CC(N)=O)C(=O)N1CCC[C@H]1C(=O)N[C@@H](CCC(=O)O)C(=O)N[C@@H](Cc1ccc(OP(=O)(O)O)cc1)C(=O)N[C@@H](CC(C)C)C(=O)NCC(=O)N[C@@H](CC(C)C)C(=O)N[C@@H](CC(=O)O)C(N)=O) [HER2 pY1248 phospho-peptide (Ac-ENPEpY1248LGLD-NH2)],decrease of PTPN18 activity towards the peptide (Figure 6B),PTPN18 P272M,> 2 fold
same,decrease of PTPN18 activity towards the peptide (Figure 6B),PTPN18 V65A,> 2 fold
same,decrease of PTPN18 activity towards the peptide (Figure 6B),PTPN18 V65I,> 2 fold
